From ChEMBL document CHEMBL2417548, “Design and synthesis of novel 3-substituted-indole derivatives as selective H3 receptor antagonists and potent free radical scavengers” (Bioorg Med Chem, 2013)
Calls of active or inactive are those of the source. The calls are words filed in the database; no cut-off is given here.

How the values were obtained:
hERG (KCNH2) [1] = molecular target: T1, hERG (KCNH2) (Homo sapiens, UniProt Q12809); experiment: Inhibition of human ERG expressed in HEK293 cells assessed as membrane depolarization at 3 uM by patch-clamp method; format: cell-based; settings: HEK293 cells that express hERG
T1 sequence (Q12809 whole entry): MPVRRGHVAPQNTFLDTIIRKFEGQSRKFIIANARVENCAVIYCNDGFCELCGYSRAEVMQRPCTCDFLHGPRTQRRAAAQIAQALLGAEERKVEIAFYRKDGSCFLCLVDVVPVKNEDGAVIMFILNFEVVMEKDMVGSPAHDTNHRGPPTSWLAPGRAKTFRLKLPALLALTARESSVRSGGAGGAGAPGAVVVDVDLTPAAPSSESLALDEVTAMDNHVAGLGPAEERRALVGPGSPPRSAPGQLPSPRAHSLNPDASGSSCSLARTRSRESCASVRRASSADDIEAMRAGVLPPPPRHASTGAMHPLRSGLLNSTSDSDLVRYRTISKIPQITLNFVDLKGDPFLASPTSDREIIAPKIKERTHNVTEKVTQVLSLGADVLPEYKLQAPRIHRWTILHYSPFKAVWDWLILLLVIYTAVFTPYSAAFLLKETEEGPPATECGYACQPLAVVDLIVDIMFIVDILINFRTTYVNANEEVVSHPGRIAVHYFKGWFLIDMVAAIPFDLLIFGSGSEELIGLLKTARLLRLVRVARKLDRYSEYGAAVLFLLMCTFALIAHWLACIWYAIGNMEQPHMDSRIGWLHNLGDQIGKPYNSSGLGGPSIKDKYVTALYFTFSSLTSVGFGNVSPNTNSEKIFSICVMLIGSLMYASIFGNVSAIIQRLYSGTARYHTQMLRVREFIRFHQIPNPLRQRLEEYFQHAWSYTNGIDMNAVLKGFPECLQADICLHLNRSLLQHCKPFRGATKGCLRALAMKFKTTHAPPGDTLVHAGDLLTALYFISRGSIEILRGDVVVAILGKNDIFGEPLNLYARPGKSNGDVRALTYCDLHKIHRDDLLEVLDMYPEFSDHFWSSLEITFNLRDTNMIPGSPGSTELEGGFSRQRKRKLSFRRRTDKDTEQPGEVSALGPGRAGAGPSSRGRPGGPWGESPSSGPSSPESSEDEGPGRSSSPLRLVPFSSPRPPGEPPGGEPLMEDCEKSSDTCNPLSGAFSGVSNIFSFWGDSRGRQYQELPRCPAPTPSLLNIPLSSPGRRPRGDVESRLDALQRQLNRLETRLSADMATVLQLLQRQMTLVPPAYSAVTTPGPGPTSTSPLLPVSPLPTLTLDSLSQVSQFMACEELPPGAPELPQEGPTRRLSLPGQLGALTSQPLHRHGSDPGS

[2] = Antioxidant activity assessed as ABTS free radical scavenging activity after 6 mins by spectrophotometry; format: functional
Procedure, shortened: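 ABTS (7 mM in water) reacted with 2.45 mM potassium persulfate (final), held in dark at room temperature ≥18 h to form radical cation, then serially diluted. Antioxidant added, mixed by pipette bubbling; absorbance at 415 nm read 6 min after addition, equilibrated at 30 °C. Each treatment repeated three times; melatonin as comparator.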

Histamine H3 receptor [3] = molecular target: T2, Histamine H3 receptor (Homo sapiens, UniProt Q9Y5N1); experiment: Antagonist activity at human histamine H3 receptor expressed in HEK293 cells assessed by forskolin induced cAMP response element activation after 5 hrs by luciferase reporter gene assay; format: functional, cell-based
T2 sequence (Q9Y5N1 whole entry): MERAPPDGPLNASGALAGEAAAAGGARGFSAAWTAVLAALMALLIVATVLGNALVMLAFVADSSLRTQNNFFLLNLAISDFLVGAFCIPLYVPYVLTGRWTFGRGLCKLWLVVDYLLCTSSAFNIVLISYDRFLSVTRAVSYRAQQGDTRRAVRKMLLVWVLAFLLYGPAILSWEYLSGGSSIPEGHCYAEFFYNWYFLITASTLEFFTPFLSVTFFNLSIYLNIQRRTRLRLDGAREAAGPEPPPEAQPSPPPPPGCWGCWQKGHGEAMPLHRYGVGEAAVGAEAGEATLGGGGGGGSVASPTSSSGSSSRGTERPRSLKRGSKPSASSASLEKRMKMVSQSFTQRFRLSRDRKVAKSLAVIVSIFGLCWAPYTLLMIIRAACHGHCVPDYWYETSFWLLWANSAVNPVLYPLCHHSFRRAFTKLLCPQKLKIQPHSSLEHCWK

hERG (KCNH2) [4] = molecular target: T1, hERG (KCNH2); experiment: Inhibition of human ERG expressed in HEK293 cells assessed as membrane depolarization at 100 nM by patch-clamp method; format: cell-based; settings: HEK293 cells that express hERG
[5] = molecular target: Histamine H4 receptor (Homo sapiens) (UniProt Q9H3N8); experiment: Antagonist activity at human histamine H4 receptor expressed in HEK293 cells assessed by forskolin induced cAMP response element activation after 5 hrs by luciferase reporter gene assay; format: functional, cell-based
Chain of Histamine H4 receptor (Homo sapiens) (Q9H3N8 whole entry): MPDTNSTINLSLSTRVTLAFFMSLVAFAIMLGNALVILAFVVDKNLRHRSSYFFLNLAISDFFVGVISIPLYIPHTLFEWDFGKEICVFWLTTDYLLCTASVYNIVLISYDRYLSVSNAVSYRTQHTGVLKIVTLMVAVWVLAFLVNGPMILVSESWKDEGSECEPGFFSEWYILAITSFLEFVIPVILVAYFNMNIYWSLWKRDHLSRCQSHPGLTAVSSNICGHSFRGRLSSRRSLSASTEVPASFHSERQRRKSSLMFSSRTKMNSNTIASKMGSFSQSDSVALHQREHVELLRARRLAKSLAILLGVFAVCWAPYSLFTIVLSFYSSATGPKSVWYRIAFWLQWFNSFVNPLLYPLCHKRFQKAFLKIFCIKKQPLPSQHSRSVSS
Procedure, shortened: (§1)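 Stable HEK-293 lines co-transfected with human H1, H2 or H4 receptor plus pCRE-Luc (G418 800 µg/mL selection), grown overnight to 90–95% confluence. Cells got 10 µM forskolin plus graded compound concentrations with 5 µM histamine in serum-free DMEM, 5 h at 37 °C. Read-out was firefly luciferase. Triplicate points, three separate experiments.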

[6] = molecular target: Histamine H2 receptor (Homo sapiens) (UniProt P25021); experiment: Antagonist activity at human histamine H2 receptor expressed in HEK293 cells assessed by forskolin induced cAMP response element activation after 5 hrs by luciferase reporter gene assay; format: functional, cell-based; procedure, shortened: as §1
Chain of Histamine H2 receptor (Homo sapiens) (P25021 whole entry): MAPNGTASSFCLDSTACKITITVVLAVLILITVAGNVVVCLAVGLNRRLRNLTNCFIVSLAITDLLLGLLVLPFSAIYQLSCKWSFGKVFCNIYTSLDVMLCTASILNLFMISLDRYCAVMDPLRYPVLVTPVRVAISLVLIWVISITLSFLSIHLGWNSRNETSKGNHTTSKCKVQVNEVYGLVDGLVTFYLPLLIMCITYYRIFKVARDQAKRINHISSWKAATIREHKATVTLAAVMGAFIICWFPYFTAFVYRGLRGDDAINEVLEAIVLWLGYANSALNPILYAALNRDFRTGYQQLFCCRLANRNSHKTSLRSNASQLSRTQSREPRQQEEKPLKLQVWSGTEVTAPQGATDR

[7] = molecular target: Histamine H1 receptor (Homo sapiens) (UniProt P35367); experiment: Antagonist activity at human histamine H1 receptor expressed in HEK293 cells assessed by forskolin induced cAMP response element activation after 5 hrs by luciferase reporter gene assay; format: functional, cell-based; procedure, shortened: as §1
Chain of Histamine H1 receptor (Homo sapiens) (P35367 whole entry): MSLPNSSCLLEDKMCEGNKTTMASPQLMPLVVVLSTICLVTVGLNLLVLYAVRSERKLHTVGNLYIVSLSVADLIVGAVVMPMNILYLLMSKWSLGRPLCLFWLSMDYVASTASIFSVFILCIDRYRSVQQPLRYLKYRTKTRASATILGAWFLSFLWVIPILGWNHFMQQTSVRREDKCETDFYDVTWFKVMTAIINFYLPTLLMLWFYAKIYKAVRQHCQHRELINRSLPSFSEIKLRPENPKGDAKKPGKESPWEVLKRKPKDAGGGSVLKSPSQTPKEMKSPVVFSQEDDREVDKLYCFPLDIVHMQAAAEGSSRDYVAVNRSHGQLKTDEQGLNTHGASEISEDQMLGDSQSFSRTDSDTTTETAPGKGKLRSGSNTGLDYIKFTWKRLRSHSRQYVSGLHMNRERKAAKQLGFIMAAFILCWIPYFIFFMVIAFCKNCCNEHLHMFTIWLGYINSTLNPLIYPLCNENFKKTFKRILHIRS

Histamine H3 receptor [8] = molecular target: T2, Histamine H3 receptor; experiment: Displacement of […] from human histamine H3 receptor expressed in HEK293 cells after 90 to 120 mins by liquid scintillation counting; format: cell-based

O=C(Cc1c[nH]c2ccccc12)Oc1ccc(CN2CCOCC2)cc1
inhibition at 3 µM (hERG (KCNH2) [1]): 12%
IC50 [2]: 5320 nM
IC50 (Histamine H3 receptor [3]): 790 nM

CCN(CC)Cc1ccc(OC(=O)CCc2c[nH]c3ccccc23)cc1
IC50 (Histamine H3 receptor [3]): > 10000 nM

O=C(CCc1c[nH]c2ccccc12)Nc1ccc(CN2CCCCC2)cc1
IC50 (Histamine H3 receptor [3]): > 10000 nM

CCN(CC)Cc1ccc(OC(=O)Cc2c[nH]c3ccccc23)cc1
IC50 (Histamine H3 receptor [3]): 4610 nM

c1ccc2c(CCNc3ccc(CN4CCCCC4)cc3)c[nH]c2c1
inhibition at 3 µM (hERG (KCNH2) [1]): 87%
IC50 (Histamine H3 receptor [3]): 80 nM

O=C(Nc1ccc(CN2CCCCC2)cc1)c1c[nH]c2ccccc12
IC50 (Histamine H3 receptor [3]): 1210 nM

O=C(Cc1c[nH]c2ccccc12)Nc1ccc(CN2CCCC2)cc1
IC50 (Histamine H3 receptor [3]): 1370 nM

c1ccc2c(CCCNc3ccc(CN4CCOCC4)cc3)c[nH]c2c1
IC50 (Histamine H3 receptor [3]): 490 nM

O=C(Cc1c[nH]c2ccccc12)Oc1ccc(CN2CCCC2)cc1
IC50 (Histamine H3 receptor [3]): 2460 nM

O=C(CCc1c[nH]c2ccccc12)Oc1ccc(CN2CCCCC2)cc1
IC50 (Histamine H3 receptor [3]): > 10000 nM

COc1cc(N)c(Cl)cc1C(=O)NC1CCN(CCCOc2ccc(F)cc2)CC1OC (stereo not drawn) [CISAPRIDE]
inhibition at 0.1 µM (hERG (KCNH2) [4]): 89%

O=C(CCc1c[nH]c2ccccc12)Nc1ccc(CN2CCOCC2)cc1
IC50 (Histamine H3 receptor [3]): > 10000 nM

O=C(Cc1c[nH]c2ccccc12)Nc1ccc(CN2CCOCC2)cc1
inhibition at 3 µM (hERG (KCNH2) [1]): 6%
IC50 [2]: 4710 nM
IC50 (Histamine H3 receptor [3]): 2190 nM

CCN(CC)Cc1ccc(NCCc2c[nH]c3ccccc23)cc1
IC50 (Histamine H3 receptor [3]): 290 nM

O=C(Cc1c[nH]c2ccccc12)Nc1ccc(CN2CCCCC2)cc1
IC50 (Histamine H3 receptor [3]): 2840 nM

O=C(CCc1c[nH]c2ccccc12)Oc1ccc(CN2CCCC2)cc1
IC50 (Histamine H3 receptor [3]): > 10000 nM

COc1ccc2[nH]cc(CCNC(C)=O)c2c1 [MELATONIN]
IC50 [2]: 1920 nM

c1ccc2c(CNc3ccc(CN4CCCCC4)cc3)c[nH]c2c1
IC50 (Histamine H3 receptor [3]): 540 nM

CCN(CC)Cc1ccc(NC(=O)CCc2c[nH]c3ccccc23)cc1
IC50 (Histamine H3 receptor [3]): > 10000 nM

O=C(Oc1ccc(CN2CCCCC2)cc1)c1c[nH]c2ccccc12
IC50 (Histamine H3 receptor [3]): 2030 nM

c1ccc2c(CCNc3ccc(CN4CCCC4)cc3)c[nH]c2c1
inhibition at 3 µM (hERG (KCNH2) [1]): 73%
IC50 (Histamine H3 receptor [3]): 180 nM

O=C(CCc1c[nH]c2ccccc12)Oc1ccc(CN2CCOCC2)cc1
IC50 (Histamine H3 receptor [3]): > 10000 nM

O=C(CCc1c[nH]c2ccccc12)Nc1ccc(CN2CCCC2)cc1
IC50 (Histamine H3 receptor [3]): > 10000 nM

O=C(Cc1c[nH]c2ccccc12)Oc1ccc(CN2CCCCC2)cc1
IC50 (Histamine H3 receptor [3]): 1040 nM

c1ccc2c(CCNc3ccc(CN4CCOCC4)cc3)c[nH]c2c1
Activity [5]: inactive
Activity [6]: inactive
Activity [7]: inactive
Ki (Histamine H3 receptor [8]): 4.26 nM
inhibition at 3 µM (hERG (KCNH2) [1]): 54%
IC50 [2]: 3050 nM
IC50 (Histamine H3 receptor [3]): 49 nM

CCN(CC)Cc1ccc(NC(=O)Cc2c[nH]c3ccccc23)cc1
IC50 (Histamine H3 receptor [3]): 3500 nM
